Data on 17 compounds can be found in publication PMC9893515 (Bioorganic chemistry, 2021).

Structures are written as SMILES.

For the first assay, the target named is T1, recombinant human TDP2 (Homo sapiens, UniProt O95551).
T1 sequence (O95551 1-362): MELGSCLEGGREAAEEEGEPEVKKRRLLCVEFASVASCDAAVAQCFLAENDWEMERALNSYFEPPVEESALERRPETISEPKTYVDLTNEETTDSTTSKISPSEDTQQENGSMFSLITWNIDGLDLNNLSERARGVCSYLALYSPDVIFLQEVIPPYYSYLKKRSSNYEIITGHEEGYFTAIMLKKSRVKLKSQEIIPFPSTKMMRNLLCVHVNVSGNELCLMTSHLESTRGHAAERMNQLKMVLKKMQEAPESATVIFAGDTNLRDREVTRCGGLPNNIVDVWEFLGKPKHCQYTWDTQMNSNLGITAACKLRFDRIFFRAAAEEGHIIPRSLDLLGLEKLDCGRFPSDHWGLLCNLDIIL
The experiment in a line: Recombinant TDP2 assay.
Details: not given
In kind it is biochemical. In short, it runs like this: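 Human recombinant TDP2 (25 pM) with 1 nM 18-mer 5'-phosphotyrosyl ssDNA, 3'-α32P-cordycepin-labelled. Reaction ran 15 min at room temperature in Tris-HCl pH 7.5, KCl, MgCl2, EDTA, DTT, BSA and Tween 20. Stopped with formamide loading buffer, then 16% denaturing PAGE and phosphorimaging densitometry of product. […] IC50 is 50% enzyme inhibition.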
Regarding `CCOC(=O)c1c(C=O)oc2c1C(=O)c1ncccc1C2=O` [Compound 49, Ethyl-2-formyl-4,9-dioxo-4,9-dihydrofuro[2,3-g]quinoline-3-carboxylate], the IC50 (usually the midpoint of a concentration-inhibition curve) turned out to be 5.2 ± 4.1 µM.
Turning to `CCOC(=O)c1noc2c1C(=O)c1cnccc1C2=O` [Compound 50, Ethyl-4,9-dioxo-4,9-dihydroisoxazolo[5,4-g]isoquinoline-3-carboxylate], the IC50 came to 5.4 ± 0.8 µM.
Same read-out and setting: next, `CCOC(=O)c1noc2c1C(=O)c1ccncc1C2=O` [Compound 51, Ethyl 4,9-dioxo-4,9-dihydroisoxazolo[4,5-g]isoquinoline-3-carboxylate]: 12 ± 2.4 µM; `CC(C)(C)OC(=O)c1noc2c1C(=O)c1ncccc1C2=O` [Compound 54, Tert-butyl 4,9-dioxo-4,9-dihydroisoxazolo[5,4-g]quinoline-3-carboxylate]: 3.1 ± 0.43 µM; `CC(C)(C)OC(=O)c1noc2c1C(=O)c1cccnc1C2=O` [Compound 55, Tert-butyl 4,9-dioxo-4,9-dihydroisoxazolo[4,5-g]quinoline-3-carboxylate]: 3.3 ± 0.65 µM.
Same read-out and setting: the same measure for `O=C(OCCc1ccc(Cl)cc1)c1noc2c1C(=O)c1ncccc1C2=O` [Compound 56, 4-chlorophenethyl 4,9-dioxo-4,9-dihydroisoxazolo[5,4-g]quinoline-3-carboxylate]: 15 ± 1.3 µM; for `O=C(OCCc1ccc(Cl)cc1)c1noc2c1C(=O)c1cccnc1C2=O` [Compound 57, 4-chlorophenethyl 4,9-dioxo-4,9-dihydroisoxazolo[4,5-g]quinoline-3-carboxylate]: 9.9 ± 2.2 µM.
On to `O=C(OCC(F)(F)F)c1noc2c1C(=O)c1cccnc1C2=O` [Compound 59, 2,2,2-Trifluoroethyl 4,9-dioxo-4,9-dihydroisoxazolo[4,5-g]quinoline-3-carboxylate], for which the IC50 was found to be 14 ± 2.9 µM.
The same measure, in the same setting: next, `N#CCCOC(=O)c1noc2c1C(=O)c1cccnc1C2=O` [Compound 60, 2-Cyanoethyl 4,9-dioxo-4,9-dihydroisoxazolo[4,5-g]quinoline-3-carboxylate]: 10 ± 1.48 µM; `O=C(OCCc1cccc(F)c1)c1noc2c1C(=O)c1cccnc1C2=O` [Compound 61, 3-Fluorophenethyl 4,9-dioxo-4,9-dihydroisoxazolo[4,5-g]quinoline-3-carboxylate]: 8.7 ± 0.54 µM; `O=C(OCCc1ccc([N+](=O)[O-])cc1)c1noc2c1C(=O)c1cccnc1C2=O` [Compound 62, 4-Nitrophenethyl 4,9-dioxo-4,9-dihydroisoxazolo[4,5-g]quinoline-3-carboxylate]: 11 ± 3.8 µM.
Still for that read-out and setting: next, `O=C1c2ncccc2C(=O)c2c(COc3ccccc3)noc21` [Compound 65, 3-(Phenoxymethyl) isoxazolo[4,5-g]quinoline-4,9-dione]: 0.82 ± 0.28 µM; `CS(=O)(=O)c1ccc(OCc2noc3c2C(=O)c2cccnc2C3=O)cc1` [Compound 67, 3-((4-(Methylsulfonyl)phenoxy)methyl)isoxazolo[4,5-g]quinoline-4,9-dione]: 0.99 ± 0.13 µM.
On to `N#Cc1ccc(OCc2noc3c2C(=O)c2cccnc2C3=O)cc1` [Compound 68, 4-((4,9-Dioxo-4,9-dihydroisoxazolo[4,5-g]quinolin-3-yl)methoxy)benzonitrile], for which the concentration for half-maximal inhibition (IC50) was 0.74 ± 0.25 µM.

The assay is the same for the next values; noted with them: read-out: TDP2 inhibitory activity IC50; mean ± SD from at least three independent experiments; recombinant TDP2.
On to `CCOC(=O)c1noc2c1C(=O)c1nccnc1C2=O` [Compound 52, Ethyl-4,9-dioxo-4,9-dihydroisoxazolo[4,5-g]quinoxaline-3-carboxylate], for which the IC50 was 9.3 ± 2.7 µM.
Turning to `O=C(OCCOC12CC3CC(CC(C3)C1)C2)c1noc2c1C(=O)c1cccnc1C2=O` [Compound 63, 2-(((3 s,5s,7s)-Adamantan-1-yl)oxy)ethyl 4,9-dioxo-4,9-dihydroisoxazolo[4,5-g]quinoline-3-carboxylate], the IC50 turned out to be 20 ± 0.18 µM.
The same measure, in the same setting: the same measure for `O=C1c2ncccc2C(=O)c2c(COc3ccccc3Cl)noc21` [Compound 66, 3-((2-Chlorophenoxy)methyl)isoxazolo[4,5-g]quinoline-4,9-dione]: 0.94 ± 0.24 µM.
